Screening results from PubChem.
M5 ag = agonists of human muscarinic M5 receptor (CHRM5). CHO-K1 hM5 cells, Fluo-8 calcium fluorescence; 0% DMSO wells, 100% maximal acetylcholine response. activation, % at 3 µM. P08912. 360,000 tested, 0.19% active;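 active means activation above the run's mean over test compounds plus 3 SD, cut at about 23% in these data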;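 further: signal is peak over basal fluorescence ratio across the kinetic read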
M5 PAM = potentiates acetylcholine response at human M5 receptor; CHO-K1 hM5, Fluo-8 calcium, ACh EC20 PAM; 0% = ACh EC20, 100% = ACh EC100; activation, % at 3 µM; 360,000 tested, 0.3% active; AID 624038;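 active means activation above the run cutoff, the mean activation of all test compounds plus 3 SD, cut at about 18% in these data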
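System: CHO-K1 cell line with stable human muscarinic M5 receptor expression | Also added: EC20 acetylcholine as agonist stimulus | Compound: One concentration, 3 µM final (nominal) | Timing: Fluo-8 loading 80 min at 37 °C plus 30 min room temperature | Measured by: Fluo-8 calcium dye fluorescence, kinetic read | Read-out basis: % activation, ACh-normalized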
CHRM4 PAM = potentiates acetylcholine response at human M4 receptor; activation, % at 3 µM; 360,000 tested, 0.4% active; P08173; CHO-K1 hM4/Gqi5, Fluo-8 calcium fluorescence, ACh EC20; 0% = ACh EC20, 100% = maximal ACh;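 active means activation above its plate's cutoff, the mean activation of sample wells plus 3 SD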
Target sequence (P08173 whole entry, looked up): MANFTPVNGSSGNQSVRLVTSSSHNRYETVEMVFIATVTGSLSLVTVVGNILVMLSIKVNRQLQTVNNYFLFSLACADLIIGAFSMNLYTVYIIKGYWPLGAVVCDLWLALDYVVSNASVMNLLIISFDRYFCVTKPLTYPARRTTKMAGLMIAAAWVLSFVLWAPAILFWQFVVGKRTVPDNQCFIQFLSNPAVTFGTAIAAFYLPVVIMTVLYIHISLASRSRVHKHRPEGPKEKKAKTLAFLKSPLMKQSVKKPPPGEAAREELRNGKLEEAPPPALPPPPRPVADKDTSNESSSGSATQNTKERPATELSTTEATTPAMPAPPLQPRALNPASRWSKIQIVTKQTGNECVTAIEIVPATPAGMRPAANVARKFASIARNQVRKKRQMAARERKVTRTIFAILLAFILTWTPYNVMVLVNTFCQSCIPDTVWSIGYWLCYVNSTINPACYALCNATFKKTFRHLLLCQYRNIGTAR
CHRM4 antagonist = blocks acetylcholine activation of human M4 receptor | P08173 | CHO-hM4 cells, ACh EC80, Fluo-8 calcium fluorescence | inhibition, % at 3 µM | 360,000 tested, 0.73% active | AID 624125;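 active means inhibition above its plate's cutoff, the mean inhibition of sample wells plus 3 SD, cut at about 27% in these data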;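 further: 0% = acetylcholine EC80 with DMSO and 100% = DMSO without agonist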
CHRM5 antagonist = blocks acetylcholine activation of human M5 receptor; P08912; CHO-hM5 cells, Fluo-8 calcium fluorescence, ACh EC80; inhibition, % at 3 µM; 360,000 tested, 0.59% active; AID 624040;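 active means inhibition above a per-plate cutoff, the mean of that plate's test compounds plus 3 SD, cut at about 27% in these data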;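 further: 0% = acetylcholine EC80 with DMSO and 100% = DMSO without agonist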
M4 ag = CHRM4 agonism in calcium assay | 360,000 tested, 0.14% active | P08173 | activation, % at 3 µM | AID 624127 | CHO-K1 hM4/Gqi5, Fluo-8 calcium fluorescence; vehicle 0%, full acetylcholine response 100%;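 active means activation above the run mean over all test wells plus 3 SD, cut at about 32% in these data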;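 further: peak over basal fluorescence ratio per well then scaled between controls; 0% = DMSO wells and 100% = acetylcholine at EC100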
An asterisk follows results filed as active; ! = not active in a repeat. A selection: hits, their analogues and other compounds. The true share with any hit is near 1.9%.

SMILES	M5 ag	M5 PAM	CHRM4 PAM	CHRM4 antagonist	CHRM5 antagonist	M4 ag
Nc1c(C(=O)N2CCOCC2)sc2nc3c(cc12)CCC3	0	0	15	35*	-5	2
O=C(/C=C/c1cccc(Cl)c1)OCC(=O)c1ccc[nH]1	2	-5	3	-11	7	0
Cc1cc(-c2cc(-c3ccccc3)on2)nc(NCC2CC2)n1	-1	1	29*	-6	-2	-1
CC1Sc2ccccc2N(Cc2ccc(OC(F)(F)F)cc2)C1=O (stereo unspecified)	-1	-5	-2	-12	3	-1
C=CCn1c(C)c(C(C)=O)c(N2CCN(c3ccccc3)CC2)nc1=S	-7	-13	-21	30*	5	1
CCC(c1nnnn1Cc1ccc(F)cc1)N1CCN(C)CC1 (stereo unspecified)	-14	9	24*	-16	2	2
CN(Cc1ccccc1)C(=O)Nc1ccc(Cl)cc1	-2	-1	5	2	10	0
CCC(C)Sc1cccc(-c2nc3cnccn3c2NC2CCCCC2)c1 (stereo unspecified)	4	4	-11	26*	7	-2
Fc1cccc(F)c1/C=N/NC(=S)Nc1cccnc1	-3	-3	-3	11	6	0
O=C(Nc1cccc(Cl)c1)Nc1cccc(Cl)c1	-1	-23	-2	3	23	16
O=C(NCCN1CCOCC1)C1CC(=O)N(c2ccc(F)cc2)C1 (stereo unspecified)	-4	4	7	-4	6	0
COCCN1C(=O)C(CC(=O)Nc2ccc(C(C)=O)cc2)SC1=Nc1ccccc1 (stereo unspecified)	-1	-12	-2	0	29*!	12
CCOC(=O)C1=C(COC(=O)/C=C/c2cccc(Br)c2)NC(=O)NC1C (stereo unspecified)	2	-13	1	10	11	6
O=c1[nH]c(C2CCN(S(=O)(=O)c3ccc4c(c3)OCCO4)CC2)nc2c1nnn2Cc1cccc(F)c1	-4	1	-23	79*	9	1
O[C@H]1C[C@H](c2ccccc2)N(Cc2cccs2)C[C@@H]1n1cc(-c2ccc(F)cc2)nn1	0	4	4	-3	-12	0
O=C(NN=C1CCCC1)c1sc2ccccc2c1Cl	3	-1	9	-6	11	1
CCc1c(-c2ccccc2)ncn1Cc1cccc(-c2ccccc2)c1	1	-16	-8	4	27*	9
O=[N+]([O-])c1c(Nc2ccccc2O)ccc2nonc12	-2	3	-8	8	-5	2
CCN(CC)C(=O)c1ccc(COc2ccc(Cl)c(C)c2)o1	2	-23	-10	21	31*	12
CC(C)CSC1=NSC2=NC(=O)/C(=C\c3coc4ccccc4c3=O)C(=N)N12	168*	-23	-21	52*	68*	89*
Clc1ccc(Nc2ccc(NCc3ccccc3)nn2)cc1	4	-18	-31	14	0	50*
COc1ccc(/C(C)=N/NC(=O)C(NC(=O)c2ccccc2)c2n[nH]c(=O)c3ccccc23)c(OC)c1 (stereo unspecified)	1	-4	-14	10	0	3
COc1c(O)cc2c(c1O)C1OC(CO)C(O)C(O)C1OC2=O (stereo unspecified)	46*	-15	7	-36	-2	7
CCNC(=O)N1CCCC(C(=O)c2ccc(C(F)(F)F)cc2)C1 (stereo unspecified)	3	4	-3	-5	0	1
C=CCn1c(SCc2ccc(C(=O)Nc3nccs3)cc2)nnc1-c1ccc(C)c(Cl)c1	1	-16	-16	20	27*	9
CC(C)(C)NC(=O)C(C1CC1)n1c(-c2ccccc2)nc2ccccc21 (stereo unspecified)	0	7	24*	0	-9	3
CCCN(CC(=O)Nc1ccc(F)c(F)c1F)C(=O)CN1C(=O)NC2(CCCCC2)C1=O	0	4	8	-18	-7	0
CC(=O)Nc1cccc(NC(=O)CSc2ncc(-c3ccc(Cl)cc3)n2Cc2ccco2)c1	6	-25	-15	29*	23	18
O=C(CN(C(=O)CCC(=O)Nc1ccccn1)C1CCCC1)NCc1ccc(F)cc1	0	2	4	-9	2	1
